# Laboratory results published in ChEMBL document CHEMBL1142436, “Design and synthesis of 4-substituted indolo[3,2-e][1,2,3]triazolo[1,5-a]pyrimidine derivatives with antitumor activity” (2008).
# Columns and labels:
# Type in all cases: functional
# UO-31 = assay: Growth inhibition of human UO31 cells after 48 hrs; settings: UO-31, 48 h
# Summary of the method: (§1)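 NCI 60-line screen: cells in RPMI 1640 with 5% FBS and 2 mM L-glutamine, plated at 5000–40000 cells/well, grown 24 h (37 °C, 5% CO₂), then exposed to five 10-fold or ½-log dilutions (DMSO stock) for 48 h. Fixed with TCA (final 10% for adherent cells, 16% for suspension cells), then SRB stained with absorbance at 515 nm. GI50 from percentage growth relative to time-zero and control wells.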
# M14 = assay: Growth inhibition of human M14 cells after 48 hrs; settings: M14, 48 h
# Summary of the method: (§2)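 NCI ~60-line screen. Cells were grown in RPMI 1640 with 5% FBS and 2 mM L-glutamine and plated at 5000–40000 cells/well. After a 24 h preincubation, five drug concentrations from DMSO stocks were added for 48 h at 37 °C. Cells were TCA-fixed, stained with SRB and read at 515 nm. GI50 was taken from time-zero and control absorbances and reported as pGI50.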
# T47D = assay: Growth inhibition of human T47D cells after 48 hrs; summary of the method: as §1
# A549 = assay: Growth inhibition of human A549 cells after 48 hrs; settings: A549, 48 h; summary of the method: as §2
# RPMI-8226 = assay: Growth inhibition of human RPMI8226 cells after 48 hrs; settings: RPMI-8226, 48 h; summary of the method: as §2
# U-251 = assay: Growth inhibition of human U251 cells after 48 hrs; settings: U-251, 48 h; summary of the method: as §1
# EKVX = assay: Growth inhibition of human EKVX cells after 48 hrs; summary of the method: as §2
# SK-OV-3 = assay: Growth inhibition of human SKOV3 cells after 48 hrs; settings: SK-OV-3, 48 h; summary of the method: as §1
# 786-0 = assay: Growth inhibition of human 786-0 cells after 48 hrs; settings: 786-0, 48 h; summary of the method: as §2
# UACC-257 = assay: Growth inhibition of human UACC257 cells after 48 hrs; settings: UACC-257, 48 h; summary of the method: as §1
# NCI-H460 = assay: Growth inhibition of human NCI-H460 cells after 48 hrs; settings: NCI-H460, 48 h; summary of the method: as §2
# OVCAR-3 = assay: Growth inhibition of human OVCAR-3 cells after 48 hrs; settings: OVCAR-3, 48 h; summary of the method: as §2
# HCT-15 = assay: Growth inhibition of human HCT15 cells after 48 hrs; settings: HCT-15, 48 h; summary of the method: as §2
# HOP-92 = assay: Growth inhibition of human HOP92 cells after 48 hrs; settings: HOP-92, 48 h; summary of the method: as §2
# TK-10 = assay: Growth inhibition of human TK10 cells after 48 hrs; settings: TK-10, 48 h; summary of the method: as §1
# RXF 393 = assay: Growth inhibition of human RXF393 cells after 48 hrs; settings: RXF 393, 48 h; summary of the method: as §2
# CCRF-CEM = assay: Growth inhibition of human CCRF-CEM cells after 48 hrs; summary of the method: as §2
# SN12C = assay: Growth inhibition of human SN12C cells after 48 hrs; summary of the method: as §1
# CAKI-1 = assay: Growth inhibition of human CAKI1 cells after 48 hrs; settings: CAKI-1, 48 h; summary of the method: as §2
# COLO 205 = assay: Growth inhibition of human COLO205 cells after 48 hrs; settings: COLO 205, 48 h; summary of the method: as §2
# NCI-H522 = assay: Growth inhibition of human NCI-H522 cells after 48 hrs; settings: NCI-H522, 48 h; summary of the method: as §2
# MDA-MB-435 = assay: Growth inhibition of human MDA-MB435 cells after 48 hrs; settings: MDA-MB-435, 48 h; summary of the method: as §2
# SF-295 = assay: Growth inhibition of human SF295 cells after 48 hrs; settings: SF-295, 48 h; summary of the method: as §2
# [1] = Growth inhibition of human HS578T cells after 48 hrs; settings: Hs-578T; summary of the method: as §2
# MDA-MB-231 = assay: Growth inhibition of human MDA-MB-231 cells after 48 hrs; settings: MDA-MB-231, 48 h; summary of the method: as §2
# NCI-H322M = assay: Growth inhibition of human NCI-H322M cells after 48 hrs; summary of the method: as §2
# OVCAR-8 = assay: Growth inhibition of human OVCAR8 cells after 48 hrs; settings: OVCAR-8, 48 h; summary of the method: as §2
# Malme-3M = assay: Growth inhibition of human MALME3M cells after 48 hrs; summary of the method: as §2
# NCI-H23 = assay: Growth inhibition of human NCI-H23 cells after 48 hrs; settings: Homo sapiens, NCI-H23, 48 h; summary of the method: as §2
# NCI/ADR-RES = assay: Growth inhibition of human NCI/ADR-RES cells after 48 hrs; summary of the method: as §2
# A498 = assay: Growth inhibition of human A498 cells after 48 hrs; settings: A498, 48 h; summary of the method: as §2
# HCT-116 = assay: Growth inhibition of human HCT116 cells after 48 hrs; settings: HCT-116, 48 h; summary of the method: as §2
# SF-268 = assay: Growth inhibition of human SF268 cells after 48 hrs; settings: SF-268, 48 h; summary of the method: as §2
# [2] = read-out: Log LC50 (the source's name) (converted)
smiles,measurement,setting,value
CCOC(=O)CNC(=O)CCCn1c(=O)c2c3ccccc3n(C)c2n2nnc(-c3ccccc3)c12,GI50,UO-31,47.9 µM
same,LC50,UO-31,> 50.1 µM
same,TGI,UO-31; read-out: pTGI (converted),> 50.1 µM
same,GI50,M14,18.6 µM
same,LC50,M14,> 50.1 µM
same,TGI,M14; read-out: pTGI (converted),> 50.1 µM
same,GI50,T47D,43.7 µM
same,CC50,T47D; [2],> 50.1 µM
same,TGI,T47D; read-out: pTGI (converted),> 50.1 µM
same,GI50,A549,33.1 µM
same,CC50,A549; [2],> 50.1 µM
same,TGI,A549; read-out: pTGI (converted),> 50.1 µM
same,GI50,RPMI-8226,10.7 µM
same,LC50,RPMI-8226,> 50.1 µM
same,TGI,RPMI-8226; read-out: pTGI (converted),33.9 µM
same,GI50,U-251,4.17 µM
same,LC50,U-251,46.8 µM
same,TGI,U-251; read-out: pTGI (converted),14.5 µM
same,GI50,EKVX,> 50.1 µM
same,LC50,EKVX,> 50.1 µM
same,TGI,EKVX; read-out: pTGI (converted),20.4 µM
same,GI50,SK-OV-3,6.76 µM
same,LC50,SK-OV-3,> 50.1 µM
same,TGI,SK-OV-3; read-out: pTGI (converted),43.7 µM
same,GI50,786-0,5.13 µM
same,LC50,786-0,> 50.1 µM
same,TGI,786-0; read-out: pTGI (converted),17.4 µM
same,GI50,UACC-257,> 50.1 µM
same,LC50,UACC-257,> 50.1 µM
same,TGI,UACC-257; read-out: pTGI (converted),> 50.1 µM
same,GI50,NCI-H460,> 50.1 µM
same,LC50,NCI-H460,> 50.1 µM
same,TGI,NCI-H460; read-out: pTGI (converted),> 50.1 µM
same,GI50,OVCAR-3,12.6 µM
same,LC50,OVCAR-3,> 50.1 µM
same,TGI,OVCAR-3; read-out: pTGI (converted),49 µM
same,GI50,HCT-15,> 50.1 µM
same,LC50,HCT-15,> 50.1 µM
same,TGI,HCT-15; read-out: pTGI,> 50.1 µM
same,GI50,HOP-92,> 50.1 µM
same,LC50,HOP-92,3.63 µM
same,TGI,HOP-92; read-out: pTGI (converted),14.8 µM
same,GI50,TK-10,8.71 µM
same,LC50,TK-10,> 50.1 µM
same,TGI,TK-10; read-out: pTGI (converted),20.9 µM
same,GI50,RXF 393,1320 nM
same,LC50,RXF 393,22.4 µM
same,TGI,RXF 393; read-out: pTGI (converted),4.37 µM
same,GI50,CCRF-CEM,26.3 µM
same,LC50,CCRF-CEM,> 50.1 µM
same,TGI,CCRF-CEM; read-out: pTGI (converted),> 50.1 µM
same,GI50,SN12C,> 50.1 µM
same,LC50,SN12C,> 50.1 µM
same,TGI,SN12C; read-out: pTGI (converted),> 50.1 µM
same,GI50,CAKI-1,8.32 µM
same,LC50 (concentration killing 50% of cells),CAKI-1,47.9 µM
same,TGI,CAKI-1; read-out: pTGI (converted),20 µM
same,GI50,COLO 205,> 50.1 µM
same,LC50,COLO 205,> 50.1 µM
same,TGI,COLO 205; read-out: pTGI (converted),> 50.1 µM
same,GI50,NCI-H522,6.46 µM
same,LC50,NCI-H522,> 50.1 µM
same,TGI,NCI-H522; read-out: pTGI (converted),20 µM
same,GI50,MDA-MB-435,> 50.1 µM
same,LC50,MDA-MB-435,39.8 µM
same,TGI,MDA-MB-435; read-out: pTGI (converted),20 µM
same,GI50,SF-295,4.79 µM
same,LC50,SF-295,> 50.1 µM
same,TGI,SF-295; read-out: pTGI (converted),17.4 µM
same,GI50,[1],4.47 µM
same,LC50 (50% lethal concentration),[1],> 50.1 µM
same,TGI,[1]; read-out: pTGI (converted),> 50.1 µM
same,GI50,MDA-MB-231,14.8 µM
same,LC50 (concentration killing 50% of cells),MDA-MB-231,> 50.1 µM
same,TGI,MDA-MB-231; read-out: pTGI (converted),30.9 µM
same,GI50,NCI-H322M,> 50.1 µM
same,LC50,NCI-H322M,> 50.1 µM
same,TGI,NCI-H322M; read-out: pTGI (converted),> 50.1 µM
same,GI50,OVCAR-8,25.1 µM
same,LC50,OVCAR-8,> 50.1 µM
same,TGI,OVCAR-8; read-out: pTGI (converted),> 50.1 µM
same,GI50,Malme-3M,> 50.1 µM
same,LC50,Malme-3M,> 50.1 µM
same,TGI,Malme-3M; read-out: pTGI (converted),> 50.1 µM
same,GI50,NCI-H23,11.7 µM
same,CC50,NCI-H23; [2],> 50.1 µM
same,TGI,NCI-H23; read-out: pTGI (converted),> 50.1 µM
same,GI50,NCI/ADR-RES,> 50.1 µM
same,LC50 (concentration killing 50% of cells),NCI/ADR-RES,> 50.1 µM
same,TGI,NCI/ADR-RES; read-out: pTGI (converted),> 50.1 µM
same,GI50,A498,7.59 µM
same,CC50,A498; [2],> 50.1 µM
same,TGI,A498; read-out: pTGI (converted),24.5 µM
same,GI50,HCT-116,9.12 µM
same,LC50,HCT-116,> 50.1 µM
same,TGI,HCT-116; read-out: pTGI (converted),27.5 µM
same,GI50,SF-268,14.1 µM
same,CC50,SF-268; [2],> 50.1 µM
same,TGI,SF-268; read-out: pTGI (converted),> 50.1 µM
